# Calls of active or inactive are those of the source. The calls are words filed in the database; no cut-off is given here.
# Target: Glycogen synthase kinase-3 beta (Homo sapiens) (UniProt P49841)
# Experiment: Inhibition of GSK3beta phosphorylation at serine 9 residue in human HCT-116 cells at 1 micromol/L by Western blotting analysis
# Assay type: cell-based
# Conditions: dose 1.0 µmol/L, time <= 4.0 hrs
# Summary of the method: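 Cultured tumor cells treated with 1 μmol/L drug; lysates in cell extraction buffer with protease inhibitors, western blotted with phospho-specific antibodies (pGSK3β Ser9, pAKT Thr308, phospho-ERK) alongside total GSK3β/AKT.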
# Sequence of Glycogen synthase kinase-3 beta (Homo sapiens) (P49841 whole entry, looked up): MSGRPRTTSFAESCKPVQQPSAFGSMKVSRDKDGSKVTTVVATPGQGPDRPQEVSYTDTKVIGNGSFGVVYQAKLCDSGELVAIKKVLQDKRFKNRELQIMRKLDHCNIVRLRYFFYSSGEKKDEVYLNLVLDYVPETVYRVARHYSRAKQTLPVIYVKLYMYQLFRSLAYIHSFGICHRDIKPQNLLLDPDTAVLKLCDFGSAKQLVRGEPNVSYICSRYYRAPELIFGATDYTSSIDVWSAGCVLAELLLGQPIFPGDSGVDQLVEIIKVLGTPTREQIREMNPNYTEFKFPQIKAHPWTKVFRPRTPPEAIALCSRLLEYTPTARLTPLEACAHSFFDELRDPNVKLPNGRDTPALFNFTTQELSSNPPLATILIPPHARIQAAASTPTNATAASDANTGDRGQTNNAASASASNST
smiles,measurement,value
CO[C@@H]1[C@H](N(C)C(=O)c2ccccc2)C[C@H]2O[C@]1(C)n1c3ccccc3c3c4c(c5c6ccccc6n2c5c31)C(=O)NC4,inhibition,Active
